The values below come from ChEMBL document CHEMBL1124794, “Synthesis, chemistry, and antineoplastic activity of alpha-halopyridinium salts: potential pyridone prodrugs of acylated vinylogous carbinolamine tumor inhibitors” (J Med Chem, 1990).

For data set [1], the system named is P388. The data set can be described thus: In vivo activity against P388 Lymphocytic Leukemia in CD2F1 mice at the dose of mg/kg, activity expressed as KE. It counts as functional, Mus musculus.
Data set [2] in a line: Effect of pH on the hydrolysis of pyridinium Moity in 0.05 M buffer concentration at the pH 6.5. It counts as ADME. The method, boiled down:
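Pyridinium salt in 0.05 M phosphate buffer, pH 6.0–8.0 (set by pH meter), ionic strength 0.25 M, 25 °C. Decrease in the pyridinium UV absorbance maximum followed over time to give pseudo-first-order kobs and half-life.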

Data set [3] concerns P388. The experiment in a line: In vivo activity against P388 Lymphocytic Leukemia in CD2F1 mice at the dose of 25 mg/kg, activity expressed as body weight difference. The data set is classed as functional, Mus musculus. The method, boiled down:
(§1)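 CD2F1 mice were inoculated with ascitic fluid holding ca. 10^6 P388 cells. Drug was given daily from 24 h after inoculation, from solutions or suspensions made fresh each day, some as a saline suspension. TDS is survivors/initial animals on day 5. BWD is body weight on day 5 minus day 1. %T/C compares median survival of treated and control mice.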

Data set [4] in a line: In vivo activity against murine M5076 tumor system at the dose of 50 mg/kg, activity expressed as KE. It counts as functional, Mus musculus.
For data set [5], the system named is MX1. The experiment in a line: In vivo activity against murine MX-1 tumor system at the dose of 75 mg/kg, activity expressed as TDS; 4/6. It counts as functional, Mus musculus.
Data set [6] has as its system MX1. The experiment in a line: In vivo activity against murine MX-1 tumor system at the dose of 37.5 mg/kg, activity expressed as %T/C. It counts as functional, Mus musculus.
Data set [7] is described as follows: In vivo activity against murine M5076 tumor system at the dose of 25 mg/kg, activity expressed as TDS; 10/10. It counts as functional, Mus musculus. The method, boiled down: (§2)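 M5076: ascitic fluid with ca. 10^6 cells inoculated ip into CD2F1 mice. Dosing started 24 h after inoculation and was then given every 4 days for four doses in total, from solutions or suspensions made fresh each day. Toxicity day survivors were scored on day 5. Body weight difference is day 14 minus day 1. %T/C is based on median survival time versus controls.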

Data set [8] has as its system L1210. The data set can be described thus: In vivo activity against murine L1210 tumor system at the dose of 50 mg/kg, activity expressed as %T/C. The data set is classed as functional, Mus musculus. Put shortly: (§3)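 L1210 lymphocytic leukemia: ascitic fluid with ca. 10^6 cells injected ip into CD2F1 mice. Dosing started 24 h after inoculation and was repeated daily for five doses in total, from solutions or suspensions made fresh each day. Toxicity day survivors were scored on day 5. Body weight difference is day 5 minus day 1. %T/C is based on median survival time versus controls.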

The nature of data set [9]: Half life at the ionic strength 0.50 M NaCl. The data set is classed as ADME. The method, boiled down: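 Pyridinium salt in 0.02 M phosphate buffer, pH 7.4, 25 °C, with NaCl varied 0.10–1.0 M. Loss of the pyridinium chromophore's UV absorbance maximum (conversion to pyridone) followed over time. Pseudo-first-order kobs and half-life derived from that decay.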
The subject of data set [10] is P388. The data set can be described thus: In vivo activity against P388 Lymphocytic Leukemia in CD2F1 mice at the dose of 50 mg/kg, activity expressed as body weight difference. The data set is classed as functional, Mus musculus. The method, boiled down: as §1
For data set [11], the system named is L1210. The experiment in a line: In vivo activity against murine L1210 tumor system at the dose of 25 mg/kg, activity expressed as TDS; 6/6. The data set is classed as functional, Mus musculus. The method, boiled down:
as §3

Data set [12] can be described thus: In vivo activity against murine M5076 tumor system at the dose of 25 mg/kg, activity expressed as %T/C. It counts as functional, Mus musculus. The method, boiled down:
as §2

Data set [13] in a line: Effect of phosphate buffer on the hydrolysis of alpha Fluoropyridinium Moity at the concentration of 0.05M, pH 8.0,25degree C. The data set is classed as ADME. The method, boiled down:
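α-Fluoropyridinium hydrolysis to pyridone in phosphate buffer at 0.02, 0.05 or 0.10 M, pH 6.5 or 8.0, ionic strength […] °C. Pyridinium UV absorbance maximum followed with time to give pseudo-first-order kobs and half-life.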

The subject of data set [14] is MX1. The data set can be described thus: In vivo activity against murine MX-1 tumor system at the dose of 150 mg/kg, activity expressed as TDS; 0/6. It counts as functional, Mus musculus.
A short description of data set [15]: Half life at the pH 6.5. The data set is classed as ADME. The settings on record: buffer.
Data set [16] has as its system MX1. The data set can be described thus: In vivo activity against murine MX-1 tumor system at the dose of 37.5 mg/kg, activity expressed as TDS; 4/6. The data set is classed as functional, Mus musculus.
The subject of data set [17] is L1210. The experiment in a line: In vivo activity against murine L1210 tumor system at the dose of mg/kg, activity expressed as KE. It counts as functional, Mus musculus. The method, boiled down: as §3
Data set [18] has as its system L1210. The data set can be described thus: In vivo activity against murine L1210 tumor system at the dose of 50 mg/kg, activity expressed as TDS; 5/6. It counts as functional, Mus musculus. Put shortly:
as §3

For data set [19], the system named is L1210. The data set can be described thus: In vivo activity against murine L1210 tumor system at the dose of 100 mg/kg, activity expressed as TDS; 0/6. The data set is classed as functional, Mus musculus. The method, boiled down: as §3
A short description of data set [20]: Half life at the concentration of 0.02 M. The data set is classed as ADME.
Data set [21] can be described thus: In vivo activity against murine M5076 tumor system at the dose of 36 mg/kg, activity expressed as TDS; 10/10. The data set is classed as functional, Mus musculus. Put shortly: as §2
Data set [22] can be described thus: Effect of phosphate buffer on carbamate hydrolysis in acetonitrile-water at the concentration of 0.05 M on pH 7.4, 25 degree C. Put shortly:
(§4)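 Bis-carbamate in acetonitrile–water (1:1), 25 ± 0.1 °C. Citrate buffer at pH 3.0 or phosphate buffer at pH 7.4, at 0.01, 0.025 or 0.05 M, ionic strength 0.136 (KCl). Kinetics followed by HPLC as the decrease in bis-carbamate peak area. The regression slope of ln(area0/areat) vs time gave pseudo-first-order kobs. Duplicates averaged.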

Data set [23] can be described thus: In vivo activity against murine M5076 tumor system at the dose of 60 mg/kg, activity expressed as TDS; 10/10. The data set is classed as functional, Mus musculus.
Data set [24] in a line: In vivo activity against murine M5076 tumor system at the dose of 60 mg/kg, activity expressed as KE. The data set is classed as functional, Mus musculus.
Data set [25] can be described thus: Half life at the pH 3.5. The data set is classed as ADME. Particulars: buffer. Put shortly: (§5)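 Bis-carbamate in acetonitrile–water (1:1; buffer added to a 0.5 mg/mL acetonitrile solution), 0.05 M buffer, ionic strength 0.136 (KCl), 25 ± 0.1 °C. Buffers: phosphate pH 2.0; citrate pH 3.0–3.5; succinate pH 4.0; acetate pH 5.0; phosphate pH 6.0–8.0; borate pH 9.0; carbonate pH 10.0. HPLC bis-carbamate peak-area loss, ln(area0/areat) vs time slope = kobs. Duplicates averaged.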

Data set [26] is described as follows: Effect of phosphate buffer on carbamate hydrolysis in acetonitrile-water at the concentration of 0.01 M on pH 3.0, 25 degree C. The data set is classed as ADME. The settings on record: in the assay text read “citrate buffer” for “phosphate buffer”. The method, boiled down:
as §4

For data set [27], the system named is L1210. The data set can be described thus: In vivo activity against murine L1210 tumor system at the dose of 166.7 mg/kg, activity expressed as KE. The data set is classed as functional, Mus musculus. The method, boiled down:
as §3

Data set [28] is described as follows: Effect of pH on carbamate hydrolysis in 0.05 M buffer concentration at the pH 5.0, 25 degree C. The data set is classed as ADME. The method, boiled down: as §5
The subject of data set [29] is P388. The data set can be described thus: In vivo activity against P388 Lymphocytic Leukemia in CD2F1 mice at the dose of 100 mg/kg, activity expressed as % T/C. It counts as functional, Mus musculus. The method, boiled down:
as §1

A short description of data set [30]: In vivo activity against murine M5076 tumor system at the dose of 166.7 mg/kg, activity expressed as body weight difference; T-C. It counts as functional, Mus musculus. The method, boiled down:
as §2

Data set [31] is described as follows: Effect of pH on carbamate hydrolysis in 0.05 M buffer concentration at the pH 2.0, 25 degree C. The data set is classed as ADME. Put shortly:
as §5

Data set [32] is described as follows: Effect of pH on carbamate hydrolysis in 0.05 M buffer concentration at the pH 3.0, 25 degree C. It counts as ADME. Put shortly:
as §5

The test system of data set [33] is L1210. The experiment in a line: In vivo activity against murine L1210 tumor system at the dose of 166.7 mg/kg, activity expressed as %T/C. It counts as functional, Mus musculus. Put shortly:
as §3

Take `CC(C)NC(=O)OCc1c(COC(=O)NC(C)C)c(-c2cc[n+](C)c(F)c2)n2c1CCC2.[I-]`: the KE in the data set with P388 [1] was 1.25; in data set [4] it was -1.59; in the data set with L1210 [17], -2.08. The K obs in data set [2] is 0.0153 min⁻¹; in [13] it was 0.02 min⁻¹. Moreover, the BWD in the data set on P388 [3] was -1 g; in the data set on P388 [10], -0.8 g. Also, the TDS came to 4 with MX1 [5]; 10 in [7]; 6 with L1210 [11]; 0 with MX1 [14]; 4 in the data set with MX1 [16]; 5 with L1210 [18]. In the data set with L1210 [19], this compound yielded a TDS of 0. The T/C (as a rule, the result in the treated group divided by that in the control group, in per cent) in the data set on MX1 [6] stood at 69%; in the data set with L1210 [8] it was 118%; in data set [12], 104%. For the same compound, the half-life (in general, how long it takes for the measured level to halve) in data set [9] came out at 63.2 min; in data set [15], 45.3 min; in data set [20], 133 min.

Consider `CC(C)NC(=O)OCc1c(COC(=O)NC(C)C)c(-c2ccn(C)c(=O)c2)n2c1CCC2`, for which the TDS in data set [21] and in [23] was 10 throughout. The k obs in data set [22] is 0.000217 s⁻¹. The KE in data set [24] is -1.79; in the data set with L1210 [27], -2.29. In [25], this compound had a half-life of 32.5 min. Besides, the K obs in data set [26] came out at 0.0349 min⁻¹; in data set [28], 0.0139 min⁻¹; in data set [31], 0.33 min⁻¹; in data set [32] it was 0.0304 min⁻¹. The T/C came out at 148% in the data set on P388 [29] and 110% with L1210 [33]. The compound also returned a BWD in data set [30] of -5.8 g.
